The values that follow come from ChEMBL document CHEMBL3102734, “Inhibition of LOX by flavonoids: a structure-activity relationship study” (Eur J Med Chem, 2014).

Experiment [1] addresses T1, Polyunsaturated fatty acid 5-lipoxygenase (Homo sapiens) (UniProt P09917).
T1 sequence (whole entry): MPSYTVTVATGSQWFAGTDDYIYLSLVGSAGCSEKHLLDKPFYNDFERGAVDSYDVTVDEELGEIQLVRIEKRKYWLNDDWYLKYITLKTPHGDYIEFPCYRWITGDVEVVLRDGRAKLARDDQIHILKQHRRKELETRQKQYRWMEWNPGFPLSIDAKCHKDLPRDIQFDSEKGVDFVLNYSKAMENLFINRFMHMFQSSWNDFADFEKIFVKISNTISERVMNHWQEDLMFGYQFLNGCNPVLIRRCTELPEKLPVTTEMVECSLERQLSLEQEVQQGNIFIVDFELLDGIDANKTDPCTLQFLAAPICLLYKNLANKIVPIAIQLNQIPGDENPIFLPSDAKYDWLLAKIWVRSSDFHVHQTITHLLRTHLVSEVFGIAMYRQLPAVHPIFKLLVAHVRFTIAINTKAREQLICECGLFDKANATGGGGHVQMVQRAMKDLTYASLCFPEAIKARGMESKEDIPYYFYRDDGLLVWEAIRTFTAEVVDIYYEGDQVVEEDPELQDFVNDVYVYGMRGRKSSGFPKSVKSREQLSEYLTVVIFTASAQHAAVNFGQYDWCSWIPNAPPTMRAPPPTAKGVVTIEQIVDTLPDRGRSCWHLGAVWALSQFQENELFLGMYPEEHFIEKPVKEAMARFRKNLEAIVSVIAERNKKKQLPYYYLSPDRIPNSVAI
The experiment in a line: Inhibition of 5-LOX-mediated LTB4 production in human neutrophils using arachidonic acid as substrate at 40 uM preincubated for 10 mins followed by substrate addition measured after 8 mins by enzyme immunoassay relative to control. Put shortly: (§1)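 Isolated human neutrophils held in HBSS on ice; viability checked by trypan blue. Cells at 3.5×10^6 cells/mL equilibrated 10 min at 37 °C. Flavonoids (0.15–40 μM) pre-incubated 10 min, then A23187 (5 μM) plus arachidonic acid (10 μg/mL) added for 8 min. Stopped with cold methanol and centrifuged 13,000 g, 1 min, 4 °C. LTB4 measured by EIA and expressed as % inhibition of control. NDGA (1 μM) positive control. At least three experiments.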

The target in experiment [2] is T2, Seed linoleate 13S-lipoxygenase-1 (Glycine max) (UniProt P08170).
T2 sequence (whole entry): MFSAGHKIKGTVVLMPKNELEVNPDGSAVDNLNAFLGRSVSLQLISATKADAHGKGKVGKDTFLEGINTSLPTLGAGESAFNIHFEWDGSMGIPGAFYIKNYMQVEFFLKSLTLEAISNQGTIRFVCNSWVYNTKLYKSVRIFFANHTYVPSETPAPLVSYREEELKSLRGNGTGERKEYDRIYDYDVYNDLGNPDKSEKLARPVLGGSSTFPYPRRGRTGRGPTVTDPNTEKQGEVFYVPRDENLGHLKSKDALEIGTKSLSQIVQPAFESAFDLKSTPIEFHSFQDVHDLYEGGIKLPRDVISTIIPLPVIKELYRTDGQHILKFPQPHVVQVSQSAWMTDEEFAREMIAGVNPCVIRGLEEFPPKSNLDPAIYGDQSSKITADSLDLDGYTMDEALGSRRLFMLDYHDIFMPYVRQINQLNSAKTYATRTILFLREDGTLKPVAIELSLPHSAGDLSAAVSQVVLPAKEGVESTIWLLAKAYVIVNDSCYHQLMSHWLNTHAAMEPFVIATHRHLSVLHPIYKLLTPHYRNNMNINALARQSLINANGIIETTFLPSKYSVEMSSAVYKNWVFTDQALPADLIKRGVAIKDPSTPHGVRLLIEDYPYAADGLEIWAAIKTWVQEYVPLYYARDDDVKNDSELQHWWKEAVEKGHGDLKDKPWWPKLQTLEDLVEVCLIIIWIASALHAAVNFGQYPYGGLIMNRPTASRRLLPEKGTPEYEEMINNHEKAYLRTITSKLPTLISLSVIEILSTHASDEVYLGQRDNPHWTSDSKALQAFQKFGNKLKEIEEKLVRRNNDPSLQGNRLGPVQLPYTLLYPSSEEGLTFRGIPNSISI
The experiment in a line: Binding affinity to soybean LOX-1 at 1248 uM by STD-[1H] NMR spectroscopic analysis. Put shortly:
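STD-1H NMR at 37 °C, 600 MHz, cryoprobe. Lyophilized soybean LOX-1 in Tris buffer (20 mM Tris, 7 mM (NH4)2SO4, 3.5 mM MgCl2, 0.3 mM DTT in D2O, pH 9.0). Ligand added from a 16.6 mM DMSO-d6 stock. Final concentrations: LOX 4 μM, ligand 1248 μM, ratio 300:1. On-resonance saturation at 1.0 ppm; off-resonance reference at 20000 Hz.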

In experiment [3] the target is T3, Seed linoleate 13S-lipoxygenase-1 (Glycine max, UniProt P08170).
T3 sequence (P08170 whole entry): T2 sequence (whole entry)
The experiment in a line: Uncompetitive inhibition of soybean LOX-1 using linoleic acid as substrate preincubated for 5 mins followed by substrate addition by Lineweaver-Burk plot analysis. Put shortly: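 Soybean LOX-1 (supplied lyophilized) kinetic assay. Enzyme pre-incubated with inhibitor 5 min, then linoleic acid added. Readings every 30 s for 10 min; rate taken as the 0–3 min slope. Three inhibitor concentrations tested against three substrate concentrations. Inhibition type assigned by nonlinear Michaelis–Menten fitting and Lineweaver–Burk plots. At least four experiments, each in triplicate.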

For experiment [4], the target named is T4, Polyunsaturated fatty acid 5-lipoxygenase (Homo sapiens, UniProt P09917).
T4 sequence (P09917 whole entry): T1 sequence (whole entry)
The experiment in a line: Inhibition of 5-LOX-mediated LTB4 production in human neutrophils using arachidonic acid as substrate preincubated for 10 mins followed by substrate addition measured after 8 mins by enzyme immunoassay. Put shortly: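 Isolated human neutrophils held in HBSS on ice; viability checked by trypan blue. Flavonoids (0.15–40 μM) pre-incubated 10 min, then A23187 (5 μM) plus arachidonic acid (10 μg/mL) added for 8 min. Stopped with cold methanol and centrifuged 13,000 g, 1 min, 4 °C. LTB4 measured by EIA and expressed as % inhibition of control. NDGA (1 μM) positive control. At least three experiments.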

Experiment [5] deals with T3, Seed linoleate 13S-lipoxygenase-1. The experiment in a line: Mixed noncompetitive type inhibition of soybean LOX-1 using linoleic acid as substrate preincubated for 5 mins followed by substrate addition by Lineweaver-Burk plot analysis. In short, it runs like this:
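Soybean LOX-1 (supplied lyophilized) kinetic assay. Enzyme pre-incubated with inhibitor 5 min, then linoleic acid added. Conversion to the cis,trans-hydroperoxide followed at 234 nm at 30 °C with continuous soft shaking. Readings every 30 s for 10 min; rate taken as the 0–3 min slope. Three inhibitor concentrations tested against three substrate concentrations. Inhibition type assigned by nonlinear Michaelis–Menten fitting and Lineweaver–Burk plots. At least four experiments, each in triplicate.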

In experiment [6] the target is T1, Polyunsaturated fatty acid 5-lipoxygenase (Homo sapiens). The experiment in a line: Inhibition of 5-LOX-mediated LTB4 production in human neutrophils using arachidonic acid as substrate at 0.15 to 40 uM preincubated for 10 mins followed by substrate addition measured after 8 mins by enzyme immunoassay relative to control. In short, it runs like this:
as §1

pIC50, pKi: −log10 of the molar value. The source made the active and inactive calls. The rule behind the calls is not given here.

`COc1ccc(-c2cc(=O)c3c(O)cc(O)cc3o2)cc1`: in experiment [1], the inhibition result is “Active”. Besides, the result in experiment [2] was Active.

Turning to `O=c1cc(-c2ccc(O)cc2)oc2ccccc12`, the inhibition in experiment [1] was 38.4%.

Consider `O=c1cc(-c2ccc(O)c(O)c2)oc2cccc(O)c12`, for which the outcome in experiment [2] was Active. The same compound showed a pKi in experiment [3] of 4.74. This compound had a negative logarithm of the IC50 (pIC50) in experiment [4] of 5.54.

Regarding `COc1ccc(-c2cc(=O)c3c(O)cc(O)cc3o2)cc1OC`, the inhibition in experiment [1] was less than 50%.

As for `O=C1CC(c2ccc(O)cc2)Oc2cc(O)cc(O)c21` (racemic), in experiment [1], the inhibition was less than 50%.

Consider `COc1cc(-c2cc(=O)c3c(O)cc(O)cc3o2)ccc1O`, for which the inhibition in experiment [1] was less than 50%.

In experiment [1], `O=c1cc(-c2ccccc2)oc2cc(O)ccc12` registered an inhibition of 53.1%.

`O=c1cc(-c2cccc(O)c2)oc2ccccc12` showed an inhibition in experiment [1] of less than 50%.

`O=c1cc(-c2cccc(O)c2)oc2cccc(O)c12` registered an inhibition in experiment [1] of less than 50%.

In turn, `O=c1cc(-c2ccccc2)oc2cc(O)cc(O)c12` [CHRYSIN] came in with an inhibition in experiment [1] of less than 50%. Also, in experiment [2], the outcome was Active. Also, the pKi in experiment [5] was 4.71.

For the compound `O=c1cc(-c2ccccc2)oc2cccc(O)c12`, the inhibition result in experiment [6] is “inactive”.

On to `O=C1CC(c2ccc(O)c(O)c2)Oc2cc(O)cc(O)c21` (racemic), for which the inhibition in experiment [1] turned out to be 53.4%.

Regarding `O=c1cc(-c2cccc(O)c2)oc2cc(O)ccc12`, in experiment [1], the inhibition was determined as 51.4%.

Compound `O=c1cc(-c2cccc(O)c2)oc2cc(O)cc(O)c12` had an inhibition in experiment [1] of 52%. Moreover, in experiment [2], the outcome was Active. Further, the pKi in experiment [3] is 4.02.

`COc1ccc(-c2cc(=O)c3c(O)cc(O)cc3o2)cc1O`: in experiment [6], the inhibition entry is “inactive”.

As to `O=c1cc(-c2ccc(O)c(O)c2)oc2cc(O)cc(O)c12` [LUTEOLIN], the outcome in experiment [2] was Active. The compound also had a negative-log Ki (pKi) in experiment [3] of 3.91. In experiment [4], this compound showed a negative-log IC50 (pIC50) of 5.80.

For `O=c1cc(-c2ccccc2)oc2ccccc12`, the inhibition in experiment [1] is less than 50%.

On to `O=C1c2c(O)cc(O)cc2O[C@H](c2ccc(O)c(O)c2)[C@H]1O`, for which the inhibition in experiment [1] stood at 19.9%.

With `O=c1cc(-c2ccc(O)cc2)oc2cc(O)ccc12`, the inhibition in experiment [1] was less than 50%.

Regarding `O=c1cc(-c2ccc(O)cc2)oc2cccc(O)c12`, the inhibition in experiment [1] came out at 29.8%. Also, the result in experiment [2] was Active. The same compound gave a pKi in experiment [5] of 3.99.

`O=c1cc(-c2ccc(O)c(O)c2)oc2ccccc12`: the result in experiment [2] was Active. Further, the pKi in experiment [5] was 4.07. This compound gave a negative logarithm of the IC50 (pIC50) in experiment [4] of 5.77.

For `O=c1cc(-c2ccc(O)c(O)c2)oc2cc(O)ccc12`, the result in experiment [2] was Active. For the same compound, the pIC50 in experiment [4] was 5.70.

`O=c1cc(-c2ccc(O)cc2)oc2cc(O)cc(O)c12` [APIGENIN] had an inhibition in experiment [1] of less than 50%. Besides, in experiment [2], the outcome was Active. In experiment [5], this compound showed a pKi of 3.75.

What is called inhibition is the drop in the measured response relative to a control, in per cent. As usually defined, the pKi is −log10 of the Ki, conventionally taken in molar units. Read a low pKi as a high Ki. By pIC50 is commonly meant the negative decadic logarithm of the IC50, by convention in mol/L.
